Measurements from different studies.
Compare with care: the assays were run in different laboratories.
Observed: cell growth or viability

With `O=C1Cc2c([nH]c3ccc(Br)cc23)-c2ccc(Cl)cc2N1` the CC50 was > 200 µM (J774; WST-1; 24 h).
With `Nc1nc(O)c2ncn(COC(CO)CO)c2n1` the CC50 was > 150 µM (HFF; ATP luminescence).
`CCN(CC)CCNC(=O)CN1C(=O)Cc2c([nH]c3ccc(Br)cc23)-c2ccc(Cl)cc21` has a CC50 of ≤ 10 µM (J774; WST-1; 24 h).
With `O=c1[nH]c2sc3c(c2c(=O)n1O)CCN(Cc1ccccc1)C3` the CC50 was > 50 µM (HFF; MTS; 7 days).
`CN(C)c1ccc(C(=C2C=CC(=[N+](C)C)C=C2)c2ccc(N(C)C)cc2)cc1` has a CC50 of 4.91 µM (J774; ATP luminescence; 72 h).
`NCCNC(=O)CN1C(=O)Cc2c([nH]c3ccc(Br)cc23)-c2ccc(Cl)cc21` has a CC50 of ≥ 100 µM (J774; WST-1; 24 h).
With `O=S(=O)(c1ccc(Cl)cc1)c1nc(-c2ccccc2)oc1S(=O)(=O)c1ccc(Cl)cc1` the CC50 was 86.2 µM (HFF; ATP luminescence).
With `O=c1[nH]c2cc(-c3ccc(Cl)cc3)sc2c(=O)n1O` the CC50 was > 50 µM (HFF; MTS; 7 days).
`N#Cc1nc(-c2ccccc2)oc1N1CCCC1CO` (stereo not drawn) gave a CC50 of > 150 µM (HFF; ATP luminescence).
For `O=c1[nH]c2sc(-c3ccc(Cl)cc3)cc2c(=O)n1O`, the CC50 was > 50 µM (HFF; MTS; 7 days).
The CC50 of `NCCCCNC(=O)CN1C(=O)Cc2c([nH]c3ccc(Br)cc23)-c2ccc(Cl)cc21` is reported as ≥ 100 µM (J774; WST-1; 24 h).
`Nc1ccn(C[C@@H](CO)OCP(=O)(O)O)c(=O)n1` has a CC50 of 60 µM (HFF; ATP luminescence; 14 days).
